Bioassay records from PubChem.
Compounds with a hit are over-represented: about 2.9% of the library has one in this group of screens.
TRPC4 agonist = activators of mouse TRPC4 channel, primary screen, Fluo4 calcium, HEK293 TRPC4beta/mu-opioid cells; 310,000 tested, 0.49% active; Fluo4 calcium fluorescence; stronger effect = higher value; Short transient receptor potential channel 4 (Mus musculus), Q9QUQ5; AID 2237, 2010; B-score at 10 µM;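 active = B-score above 5 SD of library B-scores, and initial fluorescence ratio not above library mean plus 5 SD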;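 also: positive B-score marks a calcium rise read as TRPC4 activation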
Target sequence (Q9QUQ5 whole entry, looked up): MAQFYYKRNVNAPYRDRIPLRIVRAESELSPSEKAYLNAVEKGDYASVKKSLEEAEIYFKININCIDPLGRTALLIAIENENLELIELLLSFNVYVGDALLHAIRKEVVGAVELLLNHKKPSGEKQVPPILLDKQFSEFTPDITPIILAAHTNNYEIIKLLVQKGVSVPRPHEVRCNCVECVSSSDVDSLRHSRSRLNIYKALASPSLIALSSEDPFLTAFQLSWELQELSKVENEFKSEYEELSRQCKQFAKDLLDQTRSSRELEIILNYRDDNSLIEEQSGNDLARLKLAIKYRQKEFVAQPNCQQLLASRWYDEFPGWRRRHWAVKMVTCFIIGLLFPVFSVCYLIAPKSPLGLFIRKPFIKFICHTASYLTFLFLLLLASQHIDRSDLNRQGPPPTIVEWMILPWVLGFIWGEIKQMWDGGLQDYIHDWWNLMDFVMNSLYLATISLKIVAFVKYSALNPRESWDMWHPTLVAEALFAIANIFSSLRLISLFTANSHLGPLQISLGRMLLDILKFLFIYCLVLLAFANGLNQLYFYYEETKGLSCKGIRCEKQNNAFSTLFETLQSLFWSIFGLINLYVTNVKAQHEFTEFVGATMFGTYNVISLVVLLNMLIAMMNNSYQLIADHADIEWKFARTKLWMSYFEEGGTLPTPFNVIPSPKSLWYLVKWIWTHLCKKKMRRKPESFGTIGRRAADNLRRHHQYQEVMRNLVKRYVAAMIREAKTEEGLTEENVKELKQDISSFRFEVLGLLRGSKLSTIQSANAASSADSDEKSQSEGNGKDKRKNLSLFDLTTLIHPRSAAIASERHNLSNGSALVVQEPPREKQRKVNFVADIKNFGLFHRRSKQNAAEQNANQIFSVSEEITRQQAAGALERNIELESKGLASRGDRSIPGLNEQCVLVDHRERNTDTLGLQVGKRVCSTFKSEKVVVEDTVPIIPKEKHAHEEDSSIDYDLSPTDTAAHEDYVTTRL
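Assay system: HEK293 cells stably co-expressing mouse TRPC4beta and mu-opioid receptor / Timing: Fluo4 dye loading 45 min at room temperature, 110 s recording / Signal: Fluo4 calcium-sensitive dye fluorescence, kinetic, 1 Hz baseline / Read-out: integrated baseline-normalised fluorescence ratio, converted to per-well B score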
TRPC4 inh = inhibitors of mouse TRPC4 channel, primary screen, Fluo4 calcium, HEK293 TRPC4beta/mu-opioid cells; Short transient receptor potential channel 4 (Mus musculus), Q9QUQ5; DAMGO-evoked Fluo4 calcium flux; stronger effect = lower value; B-score at 10 µM; 300,000 tested, 0.39% active; AID 2247, 2010;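 active = B-score over 3 SD under the library average, no early fluorescence shift, positive overall ratio signal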
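Test system – stable TRPC4beta/mu-opioid receptor HEK293 cells · Probe or stimulus – DAMGO, a submaximal dose followed by a maximal one · Dosing – one concentration per compound · Signal – Fluo4 calcium fluorescence by kinetic imaging, 5 s 1 Hz baseline · Evaluation – per-well B score of integrated baseline-normalized Fluo4 ratio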
TRPC6 activator = mouse TRPC6 channel activators, primary screen, cell-based, HEK293, membrane potential dye; Short transient receptor potential channel 6 (Mus musculus), Q61143; HEK293-TRPC6 membrane potential dye fluorescence; stronger effect = higher value; B-score at 10 µM; 310,000 tested, 0.13% active;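 active = B-score of the integrated fluorescence ratio above library mean plus 3 SD, and starting fluorescence ratio within library mean plus 5 SD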;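 also: higher score means more depolarization so channel activation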
TRPC4 potent = positive allosteric modulators of TRPC4, primary screen, cell-based, mouse TRPC4beta, HEK293 mu-opioid, Fluo-4 calcium; DAMGO EC20, Fluo-4 Ca2+ flux; stronger effect = higher value; B-score at 10 µM; 310,000 tested, 0.42% active; AID 2227, 2009;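 active = B-score of calcium response area above 5 SD of library B-scores, with initial fluorescence ratio within 5 SD of library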;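 also: B-score of integrated fluorescence ratio over time as area under calcium response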
Kir21 block = inhibitors of mouse Kir2.1 inward-rectifier potassium channel; 310,000 tested, 0.85% active; HEK293-Kir2.1, FluxOR thallium flux fluorescence; stronger effect = lower value; B-score at 10 µM;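 active = fluorescence ratio B-score at or below minus 3 SD of library scores, with starting-brightness B-score within 2 SD, cut at about -4.2 in these data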;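 also: channel flux triggered by added potassium and thallium sulfate stimulus; B-score of peak minus minimum fluorescence over baseline after thallium stimulus; more negative B-score means stronger Kir2.1 block with less thallium influx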
TRPC6 inhibitor = mouse TRPC6 channel inhibitors, primary screen, cell-based, HEK293, membrane potential dye | ACh-evoked depolarization; stronger effect = lower value | B-score at 10 µM | 310,000 tested, 1.1% active | AID 2553, 2010;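 active = B-score under library mean minus 3 SD, initial fluorescence not abnormally high, positive integrated signal ratio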;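 also: B-score derived from integrated fluorescence ratio over the kinetic read; more negative B-score means stronger inhibition of depolarization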
HEK293 TRPC6 ctr = parental HEK293 membrane potential modulation, confirmation, counter-screen for TRPC6 modulator project, cell-based | shares compounds with TRPC6 inhibitor | membrane potential dye fluorescence | membrane potential signal change, % at 10 µM | 2,400 tested, 51% active;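 active = membrane potential signal moves up or down beyond 5 SD from buffer-only wells, on both duplicate plates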
HEK293 MPD ctr 2 = second check of TRPC6 modulator effects in parental HEK293 cells. shares compounds with TRPC6 inhibitor. membrane potential dye fluorescence; after compound, maximal acetylcholine stimulation. inhibition, % at 10 µM. 2,400 tested, 14% active. AID 488926;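 active = membrane potential signal drops by more than 5 SD from the mean control signal, in both duplicate plates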;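 also: plate controls were acetylcholine ECmax control wells for no effect and buffer only wells for full effect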
TRPC4 ctr mod = TRPC4 modulation by TRPC6 hit compounds, confirmation, selectivity assay for TRPC6 modulator project, cell-based, HEK293 TRPC4/mu-opioid, membrane potential dye, mouse; shares compounds with TRPC6 inhibitor; membrane potential fluorescence; percent change from control (negative = decrease, positive = increase), % at 10 µM; 2,400 tested, 69% active;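 active = membrane potential signal moved up or down beyond 5 SD of buffer control wells, in both duplicate plates, actives on both sides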;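 also: plate controls were assay buffer wells for no effect and DAMGO maximal-effect wells for full effect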
TRPC4/MOR inh 2 = second check of whether TRPC6 modulators also affect mouse TRPC4; HEK293 TRPC4/mu-opioid, membrane potential dye fluorescence; stimulated with maximal-effect DAMGO; shares compounds with TRPC6 inhibitor; inhibition, % at 10 µM; 2,400 tested, 55% active;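 active = drop in membrane potential signal beyond 5 SD of the control wells in both duplicate plates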;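 also: TRPC4 counter screen for TRPC6 hits run under conditions tuned for TRPC6 not TRPC4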
TRPC6 block conf = mouse TRPC6 channel inhibitors, confirmation, HEK293 cells, membrane potential dye, duplicate; inhibition, % at 10 µM; shares compounds with TRPC6 inhibitor; ACh-evoked depolarization; 3,300 tested, 43% active;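 active = fluorescence ratio falls more than 5 SD below the full-stimulation control mean, in both duplicate runs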;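 also: integrated fluorescence ratio of peak minus minimum over baseline after agonist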
TRPC6 act conf = mouse TRPC6 channel activators, confirmation, HEK293 cells, membrane potential dye, duplicate; HEK293-TRPC6 membrane potential dye fluorescence, FDSS; shares compounds with TRPC6 inhibitor; activation, % at 10 µM; 2,800 tested, 11% active;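 active = ratio signal rise beyond 5 SD above unstimulated control wells' mean, seen in both duplicate runs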;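 also: plate controls were buffer EC0 wells for no effect and acetylcholine ECmax response for full effect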
Starred values were filed as active, the others as inactive; i = inactive; · = not tested or not shown.

SMILES	TRPC4 agonist	TRPC4 inh	TRPC6 activator	TRPC4 potent	Kir21 block	TRPC6 inhibitor	HEK293 TRPC6 ctr	HEK293 MPD ctr 2	TRPC4 ctr mod	TRPC4/MOR inh 2	TRPC6 block conf	TRPC6 act conf
COC(=O)N1CCN(c2ccc(Cl)c(Cl)c2)CC1	i	i	i	i	-0.48	-6.3*	i	i	8.0%*	37%*	i	i
COc1ccccc1-n1cc(CN2CCN(C3CCCC3)C(CCO)C2)cn1 (centres undefined)	i	i	i	i	0.3	-5.2*	i	i	10%*	i	36%*	·
CCOc1ccccc1Oc1c(C)oc2cc(OC(=O)c3ccco3)ccc2c1=O	i	i	i	i	-0.54	i	·	·	·	·	·	·
CC(CS(=O)(=O)c1ccc2c(c1)NC(=O)CS2)C(=O)N1CCN(c2cccc(Cl)c2)CC1 (centres undefined)	i	i	i	i	0.05	i	·	·	·	·	·	·
Clc1ccc(C[n+]2cc(-c3ccccc3)n3c2CCCCC3)c(Cl)c1	53*	-6*	i	i	-1.2	-6*	160%*	i	84%*	92%*	54%*	·
COc1ccc(Cl)cc1NC(=O)COC(=O)Cc1cccs1	i	i	i	i	-0.96	i	·	·	·	·	·	·
Cc1cccc2sc(N3CCN(C(=O)c4cccs4)CC3)nc12	i	i	i	i	0.05	-5.4*	i	i	14%*	32%*	47%*	·
NC(=S)C(c1ccccc1)c1ncc(C(F)(F)F)cc1Cl (centres undefined)	i	i	i	i	-2.8	i	·	·	·	·	·	·
CC(C)c1nc(N2CCOCC2)c(C#N)c2c1CCCC2	i	i	i	i	-2.2	-5.5*	i	i	18%*	i	i	·
Cc1cccn2c(CNC3CCCc4ccccc43)c(C(=O)N3CCCCC3)nc12 (centres undefined)	i	i	i	i	-1.3	-8*	420%*	75%*	92%*	55%*	74%*	·
O=C(NC1CCN(Cc2ccccc2)CC1)c1cn(-c2ccccc2)nc1-c1cccnc1	i	i	i	i	-0.76	-5.6*	91%*	i	i	52%*	41%*	i
CCOc1ccc(/C=C2\SC(=S)N(CCCC(=O)NCCCN3CCOCC3)C2=O)cc1	i	i	i	i	-1.1	i	·	·	·	·	·	·
CC1CCCN(C(=O)COC(=O)c2cc(-c3cccs3)nn2-c2ccccc2)C1 (centres undefined)	i	i	i	i	0.46	-6.5*	113%*	i	18%*	i	50%*	·
O=C(COC(=O)c1ccc(Cl)cc1[N+](=O)[O-])NC(=O)c1ccccc1	i	i	i	i	-0.41	-5.9*	i	i	i	i	i	i
O=C1NC(Cc2c[nH]c3ccccc23)C(=O)N1Cc1ccc(CN2C(=O)NC(Cc3c[nH]c4ccccc34)C2=O)cc1 (centres undefined)	i	i	i	i	2.4	-5.3*	i	i	i	i	i	i
Cc1cccc(C(=O)Nc2ccc3ccccc3c2)c1	i	i	i	i	0.16	i	·	·	·	·	·	·
COc1nc(C)nc2c1sc1nc3c(cc12)COC(C)(C)C3	i	i	i	i	1.2	-6.4*	i	i	-12%*	i	i	i
Nc1nc2n(n1)C(=O)CC(c1ccccc1[N+](=O)[O-])N2 (centres undefined)	i	i	i	i	1.5	i	·	·	·	·	·	·
O=C1C2CCCCC2C(=O)N1c1ccc(NC2CCN(Cc3ccccc3)CC2)c([N+](=O)[O-])c1 (centres undefined)	43*	i	i	i	-0.83	-6.3*	i	i	14%*	51%*	i	i
CCN(CC)C(=O)CSc1ncnc2c(-c3ccc(OC)cc3)nsc12	i	i	i	i	0.23	i	·	·	·	·	·	·
CN(C)c1ccc(NC(=S)NC(=O)/C=C/c2ccc(Cl)cc2)cc1	i	i	i	i	-2.2	i	·	·	·	·	·	·
Cc1ccc(N2CCN(c3ccc(C)cc3)C2c2cccnc2)cc1	i	i	i	i	-1.7	i	·	·	·	·	·	·
COc1ccc(/C=N/Nc2ccccn2)cc1OC	i	i	i	i	-0.31	-5.8*	-121%*	i	-22%*	36%*	i	i
CCCn1cc(SCC(=O)NCc2ccc3c(c2)OCO3)c2ccccc21	i	i	i	i	0.47	i	·	·	·	·	·	·
COc1ccccc1Nc1nc(NCc2ccco2)c2ccccc2n1	i	i	i	i	1	i	·	·	·	·	·	·
CC(=O)c1ccccc1OCCOCCOCCOc1ccccc1C(C)=O	i	i	i	i	-1.5	i	·	·	·	·	·	·
Cc1c(C(=O)N2CCCC(C)C2)sc2ncnc(N3CCCCC3C)c12 (centres undefined)	i	i	i	i	0	i	·	·	·	·	·	·
CCCN1C(=O)/C(=C/c2ccc(N3CCCC3)c(C)c2)NC1=S	58*	i	63*	i	-4	i	670%*	i	226%*	i	i	136%*
CN(C)c1ccc2c(c1)OC(N)=C(C#N)C2c1cccc(F)c1 (centres undefined)	56*	i	12*	i	-0.41	i	413%*	i	30%*	45%*	i	44%*
